Screening results (PubChem)
Most compounds without a hit are left out; they make up all but 1.8% or so of the library.
CHRM4 agonist: agonists of human muscarinic M4 receptor (CHRM4); AID 624127; CHO-K1 hM4/Gqi5, Fluo-8 calcium fluorescence; vehicle 0%, full acetylcholine response 100%; P08173; hit rate 0.14% among 360,000; activation, % at 3 µM;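 active = activation above the run mean over all test wells plus 3 SD, cut at about 32% in these data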;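 also: peak over basal fluorescence ratio per well then scaled between controls; 0% = DMSO wells and 100% = acetylcholine at EC100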
M5 antag: antagonists of human muscarinic M5 receptor (CHRM5); P08912; CHO-hM5 cells, Fluo-8 calcium fluorescence, ACh EC80; AID 624040; inhibition, % at 3 µM; hit rate 0.59% among 360,000;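 active = inhibition above a per-plate cutoff, the mean of that plate's test compounds plus 3 SD, cut at about 27% in these data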;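 also: 0% = acetylcholine EC80 with DMSO and 100% = DMSO without agonist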
Target sequence (P08912 whole entry, looked up): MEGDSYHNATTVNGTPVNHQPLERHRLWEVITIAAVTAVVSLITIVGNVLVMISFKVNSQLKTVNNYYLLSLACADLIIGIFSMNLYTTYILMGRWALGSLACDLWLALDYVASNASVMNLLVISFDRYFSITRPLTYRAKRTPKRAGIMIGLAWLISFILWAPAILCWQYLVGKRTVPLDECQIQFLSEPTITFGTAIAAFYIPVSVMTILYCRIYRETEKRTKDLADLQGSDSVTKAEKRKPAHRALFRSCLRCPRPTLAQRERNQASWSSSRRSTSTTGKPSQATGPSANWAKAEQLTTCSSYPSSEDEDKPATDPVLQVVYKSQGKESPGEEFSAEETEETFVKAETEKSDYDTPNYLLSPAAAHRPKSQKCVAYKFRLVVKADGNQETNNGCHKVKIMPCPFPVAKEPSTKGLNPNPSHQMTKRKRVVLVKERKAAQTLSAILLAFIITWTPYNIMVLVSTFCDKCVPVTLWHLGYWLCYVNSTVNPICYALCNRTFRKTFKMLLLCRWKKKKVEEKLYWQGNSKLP
M4 antag: antagonists of human muscarinic M4 receptor (CHRM4); P08173; hit rate 0.73% among 360,000; AID 624125; inhibition, % at 3 µM; CHO-hM4 cells, ACh EC80, Fluo-8 calcium fluorescence;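 active = inhibition above its plate's cutoff, the mean inhibition of sample wells plus 3 SD, cut at about 27% in these data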;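 also: 0% = acetylcholine EC80 with DMSO and 100% = DMSO without agonist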
M4 PAM: CHRM4 positive allosteric modulation; P08173; CHO-K1 hM4/Gqi5, Fluo-8 calcium fluorescence, ACh EC20; 0% = ACh EC20, 100% = maximal ACh; activation, % at 3 µM; hit rate 0.4% among 360,000; AID 624126;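 active = activation above its plate's cutoff, the mean activation of sample wells plus 3 SD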
CHRM5 agonist: CHRM5 agonism in calcium assay; P08912; CHO-K1 hM5 cells, Fluo-8 calcium fluorescence; 0% DMSO wells, 100% maximal acetylcholine response; activation, % at 3 µM; hit rate 0.19% among 360,000;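 active = activation above the run's mean over test compounds plus 3 SD, cut at about 23% in these data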;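 also: signal is peak over basal fluorescence ratio across the kinetic read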
CHRM5 PAM: CHRM5 positive allosteric modulation. P08912. CHO-K1 hM5, Fluo-8 calcium, ACh EC20 PAM; 0% = ACh EC20, 100% = ACh EC100. activation, % at 3 µM. hit rate 0.3% among 360,000. AID 624038;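 active = activation above the run cutoff, the mean activation of all test compounds plus 3 SD, cut at about 18% in these data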
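System – CHO-K1 hM5 cells · Compound – 3 µM, single dose · Incubation – compound preincubation 140 s before EC20 acetylcholine addition · Technique – Fluo-8 calcium fluorescence · Measure – Max/basal fluorescence ratio as % of EC20–EC100 ACh window · Benchmarks – low control EC20 acetylcholine (0%), high control EC100 acetylcholine (100%) · Replication – singlicate, one well per test compound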
* = called active by the depositor.

SMILES	CHRM4 agonist	M5 antag	M4 antag	M4 PAM	CHRM5 agonist	CHRM5 PAM
Cc1noc(C)c1CSc1ccccc1C(=O)Nc1nccs1	1	-8	-7	5	-5	30*
C[N+]1(CC(O)c2ccccc2)CCCCCC1 (stereo not given)	1	-2	12	-7	-22	-5
O=C(O)c1cc([N+](=O)[O-])c(Sc2nc3ccccc3[nH]2)c([N+](=O)[O-])c1	1	5	10	-2	-2	3
COc1ccc2c(c1)OC[C@H]1[C@H]2N2C(=O)c3ccccc3NC(=O)[C@@]2(C)[C@H]1c1ccccc1	2	12	56*	-11	-6	-20
COc1ccc(CNC(=O)C(c2ccc(C)cc2)N(Cc2cccs2)C(=O)c2ccc3c(c2)OCCO3)cc1 (stereo not given)	24	24	32*	-12	4	-23
CCOc1ccc(NC(=O)/C(C#N)=C\c2ccc(N3CCCC3)c(C)c2)cc1	9	50*	11	-2	40*	-14
COc1cc(/C=C/C(O)=C/C(=O)/C=C/c2ccc(O)cc2)ccc1O	50*	41*	27*	-17	48*	-35
COc1ccc(S(=O)(=O)N(C)CC(=O)Nc2ccccc2OC)cc1	2	1	34*	1	-2	0
CCOCCCNC(=O)C(c1ccc(C)cc1)N(Cc1ccc2c(c1)OCO2)C(=O)CNC(C)=O (stereo not given)	2	2	-2	24*	2	4
CCOc1ccc(-c2nnc(-c3ccncc3)o2)cc1	4	-14	-15	25*	-7	42*
C/C(=N/OC(=O)c1c(-c2c(Cl)cccc2Cl)noc1C)c1cnccn1	1	17	24	-25	-17	-33
O=[N+]([O-])c1ccccc1CNc1ccc(F)c(Cl)c1	0	13	1	-2	-2	-7
COc1ccccc1N1CCN(C(=O)CN(C)S(=O)(=O)c2ccc(C)cc2)CC1	5	0	3	-3	2	-7
COc1cccc(CNC(=O)COC(=O)c2nc(Cl)c(Cl)c(Cl)c2Cl)c1	0	3	20	-3	-10	-5
Cc1ccc(-c2noc(C3CCCN(C(=O)c4c(F)cccc4F)C3)n2)cc1 (stereo not given)	12	2	-1	3	4	-10
Cc1cccc(-n2c(-c3ccncc3)n[nH]c2=S)c1	0	-4	-5	17*	-1	3
CCN(c1ccccc1)S(=O)(=O)c1ccc(Cl)nc1	0	2	1	0	-9	9
COc1cccc(N=C2NC(=O)/C(=C/c3cc([N+](=O)[O-])ccc3O)S2)c1	1	2	6	-10	1	1
Cc1c(C(=O)NC2CCCc3ccccc32)cccc1[N+](=O)[O-] (stereo not given)	5	13	-20	-11	-4	-4
Cc1ccc(-c2nc3ccccc3n2C(C(=O)NC(C)(C)C)C2CC2)cc1 (stereo not given)	3	1	-3	2	0	0
Cc1ccc(OCC(O)CN2C(=O)NC(C)(C)C2=O)c(C)c1 (stereo not given)	3	0	-7	19*	4	8
C[C@@]12C(=O)Nc3ccc(Br)cc3C(=O)N1[C@H]1c3ccccc3OC[C@@H]1[C@@H]2c1ccccc1	2	15	35*	-9	3	-21
Cc1ccc(-c2nc(CN(C)C3CCOC3)c(C)o2)s1 (stereo not given)	0	12	6	-2	0	0
CCN(CCCNC(=O)CNC(=O)c1nn(-c2ccc(OC)cc2)c(=O)c2ccccc12)c1cccc(C)c1	11	29*	12	-24	-4	-11
Cn1cc(C(=O)c2cccc(Cl)c2Cl)cc1C(=O)O	-1	-6	-6	14	-5	21*
SMILES	CHRM4 agonist	M5 antag	M4 antag	M4 PAM	CHRM5 agonist	CHRM5 PAM
CC1=CC(C/C(C)=C/COc2ccc3ccc(=O)oc3c2)OC1=O (stereo not given)	9	7	-15	35*	1	-2
COc1ccc(NC(=O)COc2ccccc2C(=O)NCC(c2ccccc2)N(C)C)cc1Cl (stereo not given)	12	57*	15	-6	-6	-19
Cc1ccc(C(=O)NC(C)c2ccc(F)cc2)cc1 (stereo not given)	0	7	1	6	-4	-3
COC(=O)CCCn1cc(CN2CC(N3CCCC3)CS2(=O)=O)nn1 (stereo not given)	1	-6	-6	6	2	5
COc1ccc(C2NCCc3c2[nH]c2ccccc32)cc1COc1ccc(F)cc1 (stereo not given)	28	12	37*	-4	7	3
COCCCNC(=O)Cn1c(=O)n(CC(=O)NCCc2ccc(OC)c(OC)c2)c(=O)c2sccc21	1	8	-5	32	1	1
CCOc1ccc(CCNC(=O)CCc2nnc3ccc(N4CCCCC4)nn23)cc1OCC	0	6	32*	-10	-5	-9
Cc1cc(C)n(S(=O)(=O)c2ccc(C(C)(C)C)cc2)n1	1	-5	29*	-29	-11	-22
CCOC(=O)Cc1csc(NC(=O)Nc2cccc(Cl)c2)n1	17	29*	0	-9	5	-18
CCn1c(COc2cccc(C)c2)nnc1SCC(=O)Nc1cccc(C(=O)O)c1	1	-9	-5	6	3	-4
NS(=O)(=O)c1ccc(CCNC(=O)c2ccc3c(c2)N(Cc2ccccc2)CCS3)cc1	18	31*	12	-15	-4	-18
Cc1nn(CC(=O)NCCCc2ccccc2)c(=O)c2cc3occc3n12	0	-9	-23	15	-3	7
O=C1c2ccccc2C(=O)N1CC#CCN1CCN(C(c2ccccc2)c2ccccc2)CC1	0	6	-23	-7	-7	-14
N#Cc1cccc(NC(=O)CSc2ccc3c4c(cccc24)C(=O)c2ccccc2-3)c1	15	33*	11	-9	6	-15
COc1ccccc1-c1nnc(Nc2nc3c(OC)cccc3s2)o1	3	24	35*	-6	1	-3
O=C(NCc1cccs1)c1ccc2sc([C@@H]3O[C@H](CO)[C@H](O)[C@H](O)[C@H]3O)nc2c1	1	-7	-14	16*	1	7
CCCCCCCn1c2c(c(=N)c3ccccc31)CCC2	2	27*	4	-8	-16	-9
COc1ccc(C2c3c(ncn(CCCO)c3=N)Oc3ccc4ccccc4c32)cc1 (stereo not given)	19	7	0	-9	-4	-10
COc1ccc(CCn2cc(C#N)c(=O)[nH]c2=O)cc1OC	2	18	-5	-2	-2	-14
